ABHD4 inh – ABHD4 (mouse) inhibition, primary FP screen; Q8VD66; purified mABHD4, FP-Rh probe fluorescence polarization; inhibition, % at 8.92 µM; 370,000 tested, 0.54% active;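 active = inhibition exceeding the mean over every tested compound plus 3 SD, cut at about 30% in these data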
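Assay system: wild-type mouse ABHD4 protein; compound: single nominal dose of 8.92 µM, 0.89% DMSO final; schedule: 45 min + 60 min at 25 °C; measured by: FP readout, ex 525 nm / em 598 nm; evaluation: % inhibition of FP-Rh probe binding versus controls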
rCAG RNA binder – binds r(CAG) RNA repeats | r(CAG) RNA repeat, TO-PRO-1 dye displacement fluorescence | inhibition, % at 3 µM | 370,000 tested, 1.3% active;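 active = inhibition above the plate cutoff, the mean of all test compounds on that plate plus 3 SD, cut at about 35% in these data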;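 note: higher means more dye released from RNA so lower well fluorescence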
TCR-CD3 inh – blocks the human TCR-CD3 interaction. TAMRA-labeled TCR probe fluorescence, biochemical. inhibition, % at 9.4 µM. 360,000 tested, 0.37% active; in the data active = inhibition above about 19%;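 note: recombinant mutant TCR 2C K166C tagged with TAMRA read by polarization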
SIAE inh – human SIAE inhibition, primary screen; 370,000 tested, 0.69% active; inhibition, % at 9.66 µM; AID 1053197; Q9HAT2; SIAE FP-Rh probe binding, fluorescence polarization;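 active = inhibition above a cutoff: mean of compounds within the control limits plus 3 SD of those, cut at about 17% in these data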
HTRA1 inh – HTRA1 (human) protease inhibition | Q92743 | 340,000 tested, 0.5% active | recombinant HTRA1, FP-rhodamine activity-based probe, fluorescence polarization | AID 504803 | inhibition, % at 5.96 µM; in the data active = inhibition above about 36%
Target sequence (Q92743 whole entry, looked up): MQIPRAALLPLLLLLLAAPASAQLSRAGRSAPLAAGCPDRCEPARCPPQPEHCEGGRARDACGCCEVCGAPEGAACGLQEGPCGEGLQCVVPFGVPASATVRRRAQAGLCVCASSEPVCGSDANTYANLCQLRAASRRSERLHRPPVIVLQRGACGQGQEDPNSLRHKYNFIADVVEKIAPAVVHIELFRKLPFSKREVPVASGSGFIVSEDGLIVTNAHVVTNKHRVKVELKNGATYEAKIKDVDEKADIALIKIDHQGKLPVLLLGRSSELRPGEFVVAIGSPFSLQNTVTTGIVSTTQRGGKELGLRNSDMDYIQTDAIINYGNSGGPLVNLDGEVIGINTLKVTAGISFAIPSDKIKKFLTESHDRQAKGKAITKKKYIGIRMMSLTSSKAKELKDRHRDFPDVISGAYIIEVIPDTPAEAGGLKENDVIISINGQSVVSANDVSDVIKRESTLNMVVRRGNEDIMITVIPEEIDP
PRMT1 inh – inhibitors of human PRMT1. Q99873. recombinant PRMT1, activity-based probe fluorescence polarization. inhibition, % at 2.79 µM. 370,000 tested, 1.3% active;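 active = inhibition above about 21% made by adding two undisclosed values, limit read from the data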
Hits are given with their value. Rows were chosen to be rich in hits. Some 3.5% of all compounds tested hit in one or more screens of this group.

For COc1ccc([C@@H]2CC=C(C(=O)O)[C@H](c3ccccc3)N2S(=O)(=O)c2ccccc2C)cc1 the results were ABHD4 inh inactive, rCAG RNA binder 36, TCR-CD3 inh inactive, SIAE inh inactive, HTRA1 inh inactive and PRMT1 inh inactive.
Screening CC(=O)c1cc(-c2ccccc2S(=O)(=O)NC(C)(C)C)c(=O)n2c1CCC2 returned ABHD4 inh inactive, rCAG RNA binder inactive, SIAE inh inactive and PRMT1 inh inactive.
`Cc1ccc(NC(=O)c2cc(NC(=O)C3CC=CCC3C(=O)O)ccc2N2CCOCC2)cc1Cl` (stereo not drawn) gave ABHD4 inh inactive, rCAG RNA binder 35, TCR-CD3 inh inactive, SIAE inh inactive, HTRA1 inh inactive and PRMT1 inh inactive.
`N#CC1=C(N)n2c(s/c(=C\c3cccs3)c2=O)=C(C#N)C1c1cccs1` (stereo not drawn) gave ABHD4 inh inactive, rCAG RNA binder 51, TCR-CD3 inh inactive, SIAE inh inactive, HTRA1 inh inactive and PRMT1 inh inactive.
For COc1ccc(CCCCCCOCc2ccccc2)cc1 the results were ABHD4 inh inactive, rCAG RNA binder inactive, TCR-CD3 inh inactive, SIAE inh inactive, HTRA1 inh inactive and PRMT1 inh inactive.
For Cc1onc(-c2ccccc2Cl)c1C(=O)Nc1nnc(-c2ccc(Br)cc2)s1 the results were ABHD4 inh inactive, rCAG RNA binder 46, TCR-CD3 inh inactive, SIAE inh inactive, HTRA1 inh inactive and PRMT1 inh inactive.
COC(=O)[C@]12C[C@H](CC(=O)N3CCSCC3)C(=O)N(Cc3ccc(Cl)cc3Cl)C1=C[C@H](C(C)C)O[C@@H]2C1CC1 was read as ABHD4 inh inactive, rCAG RNA binder inactive, SIAE inh inactive and PRMT1 inh inactive.
Screening Cc1cccc(NC(=O)NN(C(=O)c2ccccc2Cl)C(C)(C)C)c1 returned ABHD4 inh inactive, rCAG RNA binder inactive, SIAE inh inactive and PRMT1 inh inactive.
Screening O=C1C=CC2(C=C1)O[C@H](Cc1ccccc1)[C@@H](Cc1ccccc1)O2 returned ABHD4 inh inactive, rCAG RNA binder inactive, TCR-CD3 inh inactive, SIAE inh inactive, HTRA1 inh inactive and PRMT1 inh 51.
`Cc1noc(NS(=O)(=O)c2ccc(NC(=O)CSc3nnc(-c4ccccc4)n3C3CCCCC3)cc2)c1C` gave ABHD4 inh inactive, rCAG RNA binder 63.3, TCR-CD3 inh inactive, SIAE inh inactive, HTRA1 inh inactive and PRMT1 inh inactive.
COc1cccc(CCNS(=O)(=O)c2c(C)n[nH]c2C)c1 was read as ABHD4 inh inactive, rCAG RNA binder inactive, SIAE inh inactive and PRMT1 inh inactive.
`COC(=O)[C@@]1(Cc2ccc(F)cc2)[C@H]2c3cc(C(=O)N4CCCC4)n(Cc4ccc(C)o4)c3C[C@H]2CN1C(=O)c1ccccc1` gave ABHD4 inh inactive, rCAG RNA binder inactive, TCR-CD3 inh inactive, SIAE inh inactive and PRMT1 inh 24.
For COc1cc(OC)cc(C(=O)Nc2nc(CC(=O)NCc3ccccc3OC)cs2)c1 the results were ABHD4 inh inactive, rCAG RNA binder inactive, TCR-CD3 inh inactive, SIAE inh inactive, HTRA1 inh inactive and PRMT1 inh inactive.
Screening COc1cccc(N2CCN(CC(=O)NCc3ccccc3C)CC2)c1 returned ABHD4 inh inactive, rCAG RNA binder inactive, SIAE inh inactive and PRMT1 inh inactive.
`CCOC(=O)c1sc(Nc2nc3c(F)cccc3s2)cc1C` gave ABHD4 inh inactive, rCAG RNA binder inactive, TCR-CD3 inh inactive, SIAE inh inactive, HTRA1 inh inactive and PRMT1 inh inactive.
For CCN1C(=O)/C(=C2\SC(=S)N(NC(=O)c3cccnc3)C2=O)c2ccccc21 the results were ABHD4 inh inactive, rCAG RNA binder inactive, TCR-CD3 inh inactive, SIAE inh inactive, HTRA1 inh inactive and PRMT1 inh 21.
For FC(F)(F)Oc1cccc(Cn2ccc3ccc(-c4ccc5ccn(Cc6cccc(OC(F)(F)F)c6)c5c4)cc32)c1 the results were ABHD4 inh inactive, rCAG RNA binder inactive, SIAE inh inactive and PRMT1 inh inactive.
Screening O=S(=O)(Nc1nc2ccccc2s1)c1ccc(Cl)s1 returned ABHD4 inh inactive, rCAG RNA binder 43.7, TCR-CD3 inh inactive, SIAE inh inactive, HTRA1 inh inactive and PRMT1 inh inactive.
`COc1ccccc1N1C(=O)C=C(Sc2nc(C)cc(C)n2)C1=O` gave ABHD4 inh inactive, rCAG RNA binder inactive, TCR-CD3 inh inactive, SIAE inh inactive and PRMT1 inh 24.
`O=C(CCN1CCCCC1)c1ccc2c(c1)OCCO2` gave ABHD4 inh inactive, rCAG RNA binder inactive, TCR-CD3 inh inactive, SIAE inh inactive, HTRA1 inh inactive and PRMT1 inh 24.

Screens as filed in PubChem.
